Data set [1] has as its system MV4-11. The data set can be described thus: Drug uptake in human MV4-11 cells assessed as intracellular localization at 1 uM after 24 hrs by DAPI staining based confocal fluorescence microscopy. It is filed as ADME, cell-based. The settings on record: mv4-11, 24 h. The gist of the method:
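MV4-11 cells given 1 μM probe at 37°C for 24 h, then fixed. Cells stained with Na⁺/K⁺-ATPase α1 antibody plus Alexa Fluor 568 secondary as the surface marker. DAPI used to mark non-viable cells. Imaged by confocal microscopy.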

Data set [2] deals with T1, Heat shock protein HSP90 (Homo sapiens) (UniProt P07900+P08238). The data set can be described thus: Binding affinity to Hsp90 in human MOLM13 cells assessed as staining of live cells at 1 uM after 4 hrs using DAPI staining by flow cytometry analysis. The data set is classed as cell-based. The settings on record: MOLM-13. The gist of the method: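 MOLM-13 cells exposed to each fluorescent derivative at 1 μM, 37°C, 4 h. Binding to live cells (DAPI negative) read by flow cytometry as mean fluorescence intensity.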
Background: Flow cytometry measures light scatter and fluorescence of single cells or particles in a stream.

In data set [3] the target is T1, Heat shock protein HSP90 (Homo sapiens). As to the kind of experiment: Inhibition of Hsp90 in human MOLM13 cells assessed as Raf1 degradation at 1 uM after 24 hrs using horseradish peroxidase by Western blot analysis. The data set is classed as cell-based. The settings on record: MOLM-13. In a few lines:
(§1)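 MOLM-13 cells treated with derivatives at 1 μM for 24 h. Steady-state mFLT3 and Raf-1 levels read by Western blot, with β-actin as the loading control.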
A general note: In western blotting, separated proteins are transferred to a membrane and probed.

For data set [4] the target is unchanged. The data set can be described thus: Inhibition of Hsp90 in human MOLM13 cells assessed as decrease in cell viability after 24 hrs using DAPI staining by flow cytometry analysis. The data set is classed as cell-based. The settings on record: MOLM-13. The gist of the method: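 MOLM-13 cells exposed to derivatives at 1 μM, 37°C, 24 h. Viability scored by DAPI exclusion.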

For data set [5], the target named is Receptor-type tyrosine-protein kinase FLT3 (Homo sapiens) (UniProt P36888). As to the kind of experiment: Inhibition of Hsp90 in human MOLM13 cells assessed as FLT3 mutant degradation at 1 uM after 24 hrs using horseradish peroxidase by Western blot analysis. The data set is classed as cell-based. The settings on record: MOLM-13. The gist of the method: as §1

For data set [6], the system named is MV4-11. The data set can be described thus: Drug uptake in human MV4-11 cells assessed as CD45 staining of cells at 1 uM after 30 mins using 7-AAD staining by flow cytometry analysis. The data set is classed as ADME, cell-based. The settings on record: mv4-11, 0.5 h.
Another data set deals with MOLM-13. The data set can be described thus: Drug uptake in human MOLM13 cells assessed as CD45 staining of cells at 1 uM after 1 hr using 7-AAD staining by flow cytometry analysis. The settings on record: molm-13, 1 h. The data set is classed as ADME, cell-based.
Data set [7] in a line: Drug uptake in human lymphocytes assessed as CD45 staining of cells at 1 uM after 1 hr using 7-AAD staining by flow cytometry analysis. It is filed as ADME, cell-based. The settings on record: lymphocyte.

Each structure is given as a SMILES string. Activity calls are given as the source filed them. The calls are words filed in the database; no cut-off is given here.

These results are taken from ChEMBL document CHEMBL1909598, “Synthesis of purine-scaffold fluorescent probes for heat shock protein 90 with use in flow cytometry and fluorescence microscopy” (Bioorg Med Chem Lett, 2011).

Chain of Receptor-type tyrosine-protein kinase FLT3 (Homo sapiens) (P36888 whole entry): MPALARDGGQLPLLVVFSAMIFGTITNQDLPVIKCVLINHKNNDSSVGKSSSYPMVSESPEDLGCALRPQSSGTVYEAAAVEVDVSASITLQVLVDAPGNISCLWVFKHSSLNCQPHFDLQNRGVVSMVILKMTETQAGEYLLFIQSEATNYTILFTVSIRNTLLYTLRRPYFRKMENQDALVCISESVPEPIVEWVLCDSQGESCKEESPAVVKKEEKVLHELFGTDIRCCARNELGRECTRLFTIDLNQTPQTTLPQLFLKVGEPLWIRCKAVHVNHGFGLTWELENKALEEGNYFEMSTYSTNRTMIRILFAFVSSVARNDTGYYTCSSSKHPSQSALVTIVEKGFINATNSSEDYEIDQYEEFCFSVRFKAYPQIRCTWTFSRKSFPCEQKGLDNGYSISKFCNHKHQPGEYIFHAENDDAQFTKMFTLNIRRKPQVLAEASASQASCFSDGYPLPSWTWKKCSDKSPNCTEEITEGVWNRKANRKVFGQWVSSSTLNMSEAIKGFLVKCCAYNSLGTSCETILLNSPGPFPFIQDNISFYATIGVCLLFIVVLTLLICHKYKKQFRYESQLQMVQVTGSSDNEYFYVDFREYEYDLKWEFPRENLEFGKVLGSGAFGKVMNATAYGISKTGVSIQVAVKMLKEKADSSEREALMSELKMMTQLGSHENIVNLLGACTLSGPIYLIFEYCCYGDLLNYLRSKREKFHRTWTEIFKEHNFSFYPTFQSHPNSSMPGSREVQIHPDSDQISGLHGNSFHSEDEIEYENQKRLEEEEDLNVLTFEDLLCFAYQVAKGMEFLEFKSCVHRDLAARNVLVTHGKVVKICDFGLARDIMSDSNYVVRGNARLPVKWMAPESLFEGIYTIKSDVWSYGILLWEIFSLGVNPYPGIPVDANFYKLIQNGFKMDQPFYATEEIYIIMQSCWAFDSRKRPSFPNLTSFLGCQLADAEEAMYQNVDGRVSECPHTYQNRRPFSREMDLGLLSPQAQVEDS

Turning to `Nc1ncnc2c1nc(Sc1cc3c(cc1I)OCO3)n2CCCNCCCCCCNc1ccc([N+](=O)[O-])c2nonc12`, in the data set with MV4-11 [1], the Drug uptake result is “Active”. In addition, in data set [2], the result was Active. The inhibition result in data set [3], in data set [4] and in data set [5] was “Active” throughout.

On to `CC(C)N(CCCn1c(Sc2cc3c(cc2I)OCO3)nc2c(N)ncnc21)C(=S)Nc1ccc(-c2c3ccc(=O)cc-3oc3cc(O)ccc23)c(C(=O)O)c1`, for which the Drug uptake result in the data set with MV4-11 [6] is on record as “Active”; with MV4-11 [1] it was “Active”; in the data set with MOLM-13, “Active”; in data set [7] it was “Not Active”. Also, the result in data set [2] was Active. The inhibition result in data set [3], in data set [4] and in data set [5] was “Active” throughout.
